Assay results from paper PMC9532722 (Acta Pharmaceutica Sinica. B, 2022).
Values after ≈ are worked out from the molar mass of the structure shown. Values joined by “and” are separate entries in the source; they are usually repeats but may differ in a detail not shown here. Equal values may be shown once. Read-outs that look alike come from different tables or passages of the source.

Legend:
CYP2J2 [1] = molecular target: T1, CYP2J2 (Homo sapiens, UniProt P51589); test: in vitro; format: in vitro ADME
T1 sequence (P51589 1-502): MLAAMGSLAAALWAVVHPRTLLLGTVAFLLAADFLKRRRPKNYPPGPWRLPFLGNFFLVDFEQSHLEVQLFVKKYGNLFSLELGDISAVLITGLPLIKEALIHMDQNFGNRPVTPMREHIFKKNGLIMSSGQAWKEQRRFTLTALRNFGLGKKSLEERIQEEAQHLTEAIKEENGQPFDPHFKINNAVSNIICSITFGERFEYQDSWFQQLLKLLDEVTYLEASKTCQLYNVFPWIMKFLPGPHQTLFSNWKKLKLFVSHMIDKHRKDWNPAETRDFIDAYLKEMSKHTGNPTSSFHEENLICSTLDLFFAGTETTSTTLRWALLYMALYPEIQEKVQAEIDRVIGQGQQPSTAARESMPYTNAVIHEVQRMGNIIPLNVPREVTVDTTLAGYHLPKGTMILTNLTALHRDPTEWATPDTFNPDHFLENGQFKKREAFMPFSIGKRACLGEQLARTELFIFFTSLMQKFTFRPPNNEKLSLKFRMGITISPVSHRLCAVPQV

[2] = test system: canine model of paroxysmal AF; conditions: basic pacing cycle length of 200 ms; cited from earlier work
hiPSC-CMs = test: BTB variability in hiPSC-CMs; format: cell-based, human; conditions: hiPSC-CM, 1 μmol/L
Summary of the method: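 Cardiomyocytes from hiPSC made by viral-free reprogramming of human foreskin fibroblasts. Exposed to test compound (0–10 μmol/L); MEA field potentials recorded 5 min at baseline and 5 min after dosing. Successive RR intervals plotted as Poincaré plots, giving SD1 (STVRR) and SD2 (LTVRR). One experiment in triplicate, mean ± SEM; groups compared with control by one-way ANOVA and Dunnett's test.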

hKV11.1 (hERG) channel = hKV11.1 (hERG) channel (Homo sapiens, UniProt Q12809); test: Whole-cell patch clamp, KV11.1 tail current in transfected HEK293FT cells; format: cell-based
Summary of the method: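 HEK293FT cells grown in DMEM with 10% FBS at 37 °C, 5% CO2. Co-transfected with human KV11.1 and KCNE1 plasmids, then plated on poly-D-lysine coverslips. Test compound applied at 10 nmol/L–1 μmol/L under whole-cell voltage clamp: 1 kHz filter, >70% series-resistance compensation, P/4 leak subtraction. Pulses of 2.5 s from −80 to 20 mV; tail current recorded at −60 mV. IC50 from variable-slope log(inhibitor)–response fit.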

[3] = test system: persistent AF canine model; test: Anti-atrial fibrillatory effect in persistent AF canine model; format: in vivo, beagle dogs
CYP2J2 [4] = molecular target: T1, CYP2J2; test: in vitro; format: biochemical
[5] = test system: persistent AF canine model; test: Proarrhythmic risk; format: in vivo, beagle dogs; conditions: 3 mg/kg i.v.; for peak increment of STVQT: at 3 h (dronedarone), 9 h (poyendarone), 1 h (amiodarone), n = 4
[6] = Metabolic stability, substrate depletion, HLM; format: in vitro ADME; conditions: human, human liver microsomes
Summary of the method: (§1)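 Substrate depletion. Test compound at 1 μmol/L incubated with NADPH generating system (NADP+, glucose 6-phosphate, glucose-6-phosphate dehydrogenase) and one enzyme source: human liver microsomes 0.5 mg/mL, rCYP3A4 10 pmol/mL or rCYP3A5 10 pmol/mL. Aliquots at set times quenched in ice-cold ACN with internal standard; parent measured by LC–MS/MS. Percent remaining versus time fitted to one-phase decay for CLint.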

[7] = molecular target: human CaV1.2 α1C cardiac isoform (Homo sapiens, UniProt Q13936); test: Whole-cell patch clamp, CaV1.2 peak current in transfected HEK293FT cells; format: cell-based
CYP3A4 [8] = molecular target: T2, CYP3A4 (Homo sapiens, UniProt P08684); test: Metabolic stability, substrate depletion, rCYP3A4; format: in vitro ADME
Summary of the method: as §1

H9c2 cells = test: Concurrent cytotoxicity and ATP depletion; format: cell-based, rat; conditions: 6 h
CYP3A4 [9] = molecular target: T2, CYP3A4; test: Mechanism-based inactivation of CYP3A4, rivaroxaban as probe substrate; format: biochemical
Summary of the method: (§2)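 Two-step inactivation assay. Recombinant CYP3A4 or CYP3A5 (20 pmol/mL) pre-incubated at 37 °C with test compound (0–20 μmol/L) and NADPH system in potassium phosphate buffer. At set times, aliquots diluted 20-fold into rivaroxaban plus NADPH regenerating system and incubated 2 h. ACN quench; rivaroxaban morpholinone product measured by LC–MS/MS. kobs from log % activity versus time; kinact and KI from kobs versus concentration; n = 3, mean ± SEM.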

CYP2J2 [10] = molecular target: T1, CYP2J2; format: biochemical; conditions: CYP2J2-mediated astemizole O-desmethylation
[11] = Effective permeability by PAMPA; format: physicochemical; conditions: pH 7.4
human NaV1.5 channel = human NaV1.5 channel (Homo sapiens, UniProt Q14524); test: Whole-cell patch clamp, NaV1.5 peak current in transfected HEK293FT cells; format: cell-based
Summary of the method: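 HEK293FT cells grown in DMEM with 10% FBS at 37 °C, 5% CO2. Co-transfected with human NaV1.5 and β1-subunit plasmids; replated on coated coverslips 24 h before recording. Peak INa measured by whole-cell voltage clamp with test compound at 1–10 μmol/L: 5–6 kHz filter, >70% series-resistance compensation, P/4 leak subtraction. IC50 from variable-slope log(inhibitor)–response fit.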

CYP2J2 [12] = molecular target: T1, CYP2J2; format: biochemical; conditions: co-incubation 2 h with NADPH
[13] = Aqueous kinetic solubility; format: physicochemical; conditions: universal aqueous buffer, pH 7.4
Summary of the method: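 Kinetic solubility: test compound from 10 mmol/L DMSO stock diluted into universal aqueous buffer, pH 7.4 (1% DMSO, v/v), then sonicated. Run in 3 filter-plate wells, agitated 24 h at 250 rpm at room temperature and filtered. Filtrate brought to 80:20 buffer/ACN. Solubility estimated from UV absorbance at 300 nm.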

CYP3A5 [14] = molecular target: T3, CYP3A5 (Homo sapiens, UniProt P20815); test: Mechanism-based inactivation of CYP3A5, rivaroxaban as probe substrate; format: biochemical
Summary of the method: as §2

CYP3A5 [15] = molecular target: T3, CYP3A5; test: Metabolic stability, substrate depletion, rCYP3A5; format: in vitro ADME
Summary of the method: as §1

[16] = hydrochloride 3 mg/kg i.v., conscious dogs

T2 sequence (P08684 whole entry): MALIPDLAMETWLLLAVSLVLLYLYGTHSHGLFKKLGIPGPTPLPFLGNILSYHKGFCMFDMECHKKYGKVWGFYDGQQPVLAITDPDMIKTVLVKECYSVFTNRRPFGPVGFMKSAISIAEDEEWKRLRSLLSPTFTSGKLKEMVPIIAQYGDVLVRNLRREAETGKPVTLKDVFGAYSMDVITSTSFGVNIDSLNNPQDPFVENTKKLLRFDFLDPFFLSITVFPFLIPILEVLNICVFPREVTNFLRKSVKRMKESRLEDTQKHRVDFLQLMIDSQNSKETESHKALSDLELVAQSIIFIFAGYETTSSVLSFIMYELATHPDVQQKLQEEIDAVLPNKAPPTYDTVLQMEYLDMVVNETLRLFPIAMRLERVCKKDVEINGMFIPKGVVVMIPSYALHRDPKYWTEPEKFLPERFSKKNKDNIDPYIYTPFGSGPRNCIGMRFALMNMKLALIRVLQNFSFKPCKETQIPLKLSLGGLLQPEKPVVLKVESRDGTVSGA
T3 sequence (P20815 whole entry): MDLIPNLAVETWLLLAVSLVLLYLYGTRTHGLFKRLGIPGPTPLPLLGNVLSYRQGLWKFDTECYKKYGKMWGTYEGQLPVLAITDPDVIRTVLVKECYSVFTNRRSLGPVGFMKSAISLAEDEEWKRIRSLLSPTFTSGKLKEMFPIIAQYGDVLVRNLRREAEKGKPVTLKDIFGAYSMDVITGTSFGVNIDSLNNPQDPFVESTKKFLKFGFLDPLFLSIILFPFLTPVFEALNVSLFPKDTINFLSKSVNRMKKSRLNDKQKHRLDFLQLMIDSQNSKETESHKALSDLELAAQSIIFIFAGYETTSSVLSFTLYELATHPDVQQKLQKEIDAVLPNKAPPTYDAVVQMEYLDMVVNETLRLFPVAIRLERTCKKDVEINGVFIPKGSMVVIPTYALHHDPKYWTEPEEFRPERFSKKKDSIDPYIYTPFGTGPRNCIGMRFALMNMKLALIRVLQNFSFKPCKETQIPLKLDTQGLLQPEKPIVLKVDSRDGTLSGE
human NaV1.5 channel, sequence (Q14524 whole entry): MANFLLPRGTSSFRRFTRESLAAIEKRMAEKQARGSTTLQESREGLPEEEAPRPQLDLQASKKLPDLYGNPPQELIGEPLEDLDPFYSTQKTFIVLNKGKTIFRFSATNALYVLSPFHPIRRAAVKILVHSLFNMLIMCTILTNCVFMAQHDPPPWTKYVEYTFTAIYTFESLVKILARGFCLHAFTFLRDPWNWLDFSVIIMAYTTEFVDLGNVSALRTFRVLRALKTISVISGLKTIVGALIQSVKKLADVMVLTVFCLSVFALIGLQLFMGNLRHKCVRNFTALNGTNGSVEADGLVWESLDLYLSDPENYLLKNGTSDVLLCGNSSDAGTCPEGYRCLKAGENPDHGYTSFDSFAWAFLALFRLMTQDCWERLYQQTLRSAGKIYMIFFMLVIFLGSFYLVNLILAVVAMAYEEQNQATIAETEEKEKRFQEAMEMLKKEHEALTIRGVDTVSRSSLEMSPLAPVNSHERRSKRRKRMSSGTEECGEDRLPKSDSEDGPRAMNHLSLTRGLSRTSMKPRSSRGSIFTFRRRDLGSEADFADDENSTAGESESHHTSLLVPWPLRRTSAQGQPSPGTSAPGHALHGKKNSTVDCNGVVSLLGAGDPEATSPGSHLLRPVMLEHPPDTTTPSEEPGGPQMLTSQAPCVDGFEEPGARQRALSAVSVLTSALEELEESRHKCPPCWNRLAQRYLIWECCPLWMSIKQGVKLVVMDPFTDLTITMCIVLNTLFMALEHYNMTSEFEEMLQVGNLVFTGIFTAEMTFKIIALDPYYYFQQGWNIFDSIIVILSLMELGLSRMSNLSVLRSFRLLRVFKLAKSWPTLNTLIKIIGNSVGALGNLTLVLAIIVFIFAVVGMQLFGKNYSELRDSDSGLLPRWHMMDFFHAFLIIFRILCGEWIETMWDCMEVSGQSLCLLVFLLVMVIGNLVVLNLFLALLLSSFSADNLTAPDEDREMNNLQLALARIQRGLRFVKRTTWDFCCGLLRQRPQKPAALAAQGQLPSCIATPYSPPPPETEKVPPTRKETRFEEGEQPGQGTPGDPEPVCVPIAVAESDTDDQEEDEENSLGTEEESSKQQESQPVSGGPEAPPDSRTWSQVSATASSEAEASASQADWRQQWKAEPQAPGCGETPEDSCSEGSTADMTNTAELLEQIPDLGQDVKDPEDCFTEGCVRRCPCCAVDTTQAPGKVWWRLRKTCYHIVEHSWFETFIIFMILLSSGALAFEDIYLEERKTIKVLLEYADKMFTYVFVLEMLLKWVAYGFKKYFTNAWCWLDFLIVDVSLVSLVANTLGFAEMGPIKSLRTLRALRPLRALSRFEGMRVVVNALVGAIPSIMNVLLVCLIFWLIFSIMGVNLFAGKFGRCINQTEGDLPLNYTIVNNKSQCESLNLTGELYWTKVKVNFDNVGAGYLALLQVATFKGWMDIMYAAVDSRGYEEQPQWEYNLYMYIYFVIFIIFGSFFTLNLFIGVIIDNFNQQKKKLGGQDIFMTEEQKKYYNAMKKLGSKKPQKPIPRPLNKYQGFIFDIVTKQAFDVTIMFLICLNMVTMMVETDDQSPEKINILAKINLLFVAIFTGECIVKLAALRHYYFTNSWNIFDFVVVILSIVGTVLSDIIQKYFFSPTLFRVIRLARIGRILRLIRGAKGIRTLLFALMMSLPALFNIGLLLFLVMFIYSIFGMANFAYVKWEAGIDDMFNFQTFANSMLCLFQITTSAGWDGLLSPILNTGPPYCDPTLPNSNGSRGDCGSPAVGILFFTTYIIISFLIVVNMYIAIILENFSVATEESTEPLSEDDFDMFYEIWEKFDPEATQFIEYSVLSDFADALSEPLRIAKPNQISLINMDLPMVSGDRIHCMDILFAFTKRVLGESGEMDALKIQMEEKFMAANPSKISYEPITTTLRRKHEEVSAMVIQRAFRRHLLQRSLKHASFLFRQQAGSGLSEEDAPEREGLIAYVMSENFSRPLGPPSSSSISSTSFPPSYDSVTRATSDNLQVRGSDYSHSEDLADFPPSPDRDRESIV
hKV11.1 (hERG) channel, sequence (Q12809 whole entry): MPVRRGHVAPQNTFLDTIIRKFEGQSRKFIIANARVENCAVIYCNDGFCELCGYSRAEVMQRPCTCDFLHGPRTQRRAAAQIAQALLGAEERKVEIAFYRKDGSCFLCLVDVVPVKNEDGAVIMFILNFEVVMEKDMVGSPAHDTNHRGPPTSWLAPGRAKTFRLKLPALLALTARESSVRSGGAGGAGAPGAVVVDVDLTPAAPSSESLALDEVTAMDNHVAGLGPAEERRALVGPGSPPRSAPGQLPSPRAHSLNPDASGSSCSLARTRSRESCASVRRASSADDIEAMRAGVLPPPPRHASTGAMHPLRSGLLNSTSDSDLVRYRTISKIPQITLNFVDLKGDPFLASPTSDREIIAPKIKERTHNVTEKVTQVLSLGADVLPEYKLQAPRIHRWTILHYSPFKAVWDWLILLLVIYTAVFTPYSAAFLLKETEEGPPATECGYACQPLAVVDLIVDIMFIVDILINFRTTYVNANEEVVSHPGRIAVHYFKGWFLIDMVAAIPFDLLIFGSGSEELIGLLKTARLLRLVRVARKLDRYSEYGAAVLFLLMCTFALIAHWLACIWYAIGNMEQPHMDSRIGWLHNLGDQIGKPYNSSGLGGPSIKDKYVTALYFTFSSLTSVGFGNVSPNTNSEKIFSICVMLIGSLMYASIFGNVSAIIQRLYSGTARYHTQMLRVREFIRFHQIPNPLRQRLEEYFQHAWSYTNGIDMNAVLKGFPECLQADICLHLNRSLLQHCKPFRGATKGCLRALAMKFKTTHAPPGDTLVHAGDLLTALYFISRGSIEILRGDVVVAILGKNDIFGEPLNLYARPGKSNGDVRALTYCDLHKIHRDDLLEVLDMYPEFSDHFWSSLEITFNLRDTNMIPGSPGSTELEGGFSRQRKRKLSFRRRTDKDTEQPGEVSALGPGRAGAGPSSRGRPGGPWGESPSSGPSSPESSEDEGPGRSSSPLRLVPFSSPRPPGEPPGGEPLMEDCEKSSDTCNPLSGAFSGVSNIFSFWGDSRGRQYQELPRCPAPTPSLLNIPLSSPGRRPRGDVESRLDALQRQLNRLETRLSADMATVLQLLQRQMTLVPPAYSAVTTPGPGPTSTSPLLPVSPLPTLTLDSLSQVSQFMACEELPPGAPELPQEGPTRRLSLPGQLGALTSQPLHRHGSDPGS

SMILES: CCCCc1oc2ccc(NS(C)(=O)=O)cc2c1C(=O)c1ccc(OCCCN(CCCC)CCCC)cc1 [Dronedarone]
- half-life at 1 μmol/L (CYP2J2 [1]; human, recombinant enzyme): 3.95 min
- Intrinsic clearance, CLint (CYP2J2 [1]; rCYP2J2): 0.88 µL/min/pmol
- atrial effective refractory period prolongation [2]: +4 ms
- inter-atrial conduction time prolongation [2]: +13 ms
- long-term variability (LTVRR), fold compared to poyendarone (hiPSC-CMs): 3 fold
- short-term variability (STVRR), fold compared to poyendarone (hiPSC-CMs): 4 fold
- IC50 (hKV11.1 (hERG) channel): 0.16 µM
- animals in which persistent AF was terminated ([3]; hydrochloride 3 mg/kg i.v. over 30 s, conscious dogs, 21 h observation): 2 out of 4
- time of AF termination after the start of administration (individual animals) [3, 16]: 5.2 h and 10.6 h
- kinact/KI (CYP2J2 [4]; CYP2J2, rivaroxaban substrate): 7.85e-05 M⁻¹ s⁻¹
- KI (CYP2J2 [4]; CYP2J2, rivaroxaban substrate, mean ± SEM): 8.47 ± 3.96 µM
- kinact (CYP2J2 [4]; human): 0.000667 s⁻¹
- MBI of CYP2J2-mediated rivaroxaban hydroxylation (in words) (CYP2J2 [4]; rivaroxaban as probe substrate): potently inactivated
- period after administration with increased STVQT [5]: 0.5 to 12 h
- STVQT relative to the critical border for early afterdepolarization ([5]; throughout observation period): intermittently elevated STVQT
- peak increment of STVQT [5]: 3.06 ± 0.80 ms
- half-life at 1 μmol/L [6]: 10.4 min
- microsomal CLint at 1 μmol/L [6]: 13.3 µL/min/mg
- IC50 [7]: 1.96 µM
- half-life at 1 μmol/L (CYP3A4 [8]; human, recombinant CYP3A4 (rCYP3A4)): 8.05 min
- Intrinsic clearance, CLint (CYP3A4 [8]; rCYP3A4): 0.86 µL/min/pmol
- fold higher cytotoxicity than poyendarone (H9c2 cells): 22 fold
- fold more potent decrease of intracellular ATP than poyendarone (H9c2 cells): 13 fold
- kinact/KI (CYP3A4 [9]): 8.42e-05 M⁻¹ s⁻¹
- kinact/KI (CYP3A4 [9]; as printed in text): 83.3 M⁻¹ s⁻¹
- KI (CYP3A4 [9]; mean ± SEM): 5.3 ± 2.95 µM
- kinact/KI (CYP2J2 [10]): 8300 M⁻¹ s⁻¹
- Papp at 16 h [11]: 3.46 ×10⁻⁶ cm/s
- IC50 (human NaV1.5 channel): 3.41 µM
- inhibition of CYP2J2-mediated AA metabolism to EETs (in words) (CYP2J2 [12]): inhibits CYP2J2-mediated AA metabolism in a concentration-dependent manner
- solubility at 24 h [13]: 3.22 ± 0.34 µg/mL (≈ 5.78 µM)
- kinact/KI (CYP3A5 [14]; CYP3A5, rivaroxaban substrate): 0.000121 M⁻¹ s⁻¹
- KI (CYP3A5 [14]; CYP3A5, rivaroxaban substrate, mean ± SEM): 4.44 ± 1.76 µM
- kinact (CYP3A5 [14]; human, recombinant CYP3A5 (rCYP3A5), probe rivaroxaban): 0.000538 s⁻¹
- half-life at 1 μmol/L (CYP3A5 [15]; human, recombinant CYP3A5 (rCYP3A5)): 12.2 min
- Intrinsic clearance, CLint (CYP3A5 [15]; rCYP3A5): 0.57 µL/min/pmol

SMILES: CCCCc1oc2ccccc2c1C(=O)c1cc(I)c(OCCN(CC)CC)c(I)c1 [Amiodarone]
- atrial effective refractory period prolongation [2]: -3 ms
- inter-atrial conduction time prolongation [2]: +1 ms
- spontaneous AF recurrence, time after the termination of AF ([3]; hydrochloride 3 mg/kg i.v., animal #1): 5.2 h
- time of AF termination after the start of administration (individual animals) [3, 16]: 7.7 h and 5.9 h
- peak increment of STVQT [5]: 1.05 ± 0.41 ms
